Target: T1, Melatonin receptor (Gallus gallus, UniProt P49288+P51050+P49285)
Assay: Effect of compound on Melatonin receptor in chicken brain in the presence of GTP-gamma-S

| Ki [nM] | Compound |
| --- | --- |
| 2.86 | CCC(=O)NCCc1c(OC)ccc2ccccc12 |

Target: T1, Melatonin receptor
Assay: Effect of compound on Melatonin receptor in chicken brain in the presence of MnCl2

| Ki [nM] | Compound |
| --- | --- |
| 0.297 | CCC(=O)NCCc1c(OC)ccc2ccccc12 |

Target: T1, Melatonin receptor
Assay: Competitive binding by the displacement of 2-[125I]- Iodomelatonin binding from melatonin receptors in chicken brain membranes
Assay type: cell membranes, Membrane
Procedure, shortened: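 Whole chicken brain (Redbro, 4 months) homogenized in ice-cold 50 mM Tris-HCl pH 7.4, washed twice by centrifugation, and resuspended at 5 mg protein/mL. Filtration through PEI-soaked glass fiber filters, then gamma counting. Nonspecific binding defined with 10 μM 2-iodomelatonin. Triplicates. Ki from IC50 by Cheng-Prusoff; one or two determinations.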

| Compound | Ki [nM] |
| --- | --- |
| CCc1ccc(OC)c(CCNC(C)=O)c1 | 217 |
| CCC(=O)NCCc1c(OC)ccc2ccc(OC)cc12 | 0.07 |
| CCC(=O)NCCc1c(OC)ccc2ccccc12 | 0.68 |
| COc1ccc2ccc(OC)c(CCNC(=O)C3CC3)c2c1 | 0.05 |
| COc1ccc(CCNC(C)=O)cc1 | > 1000 |
| COc1cccc(CCNC(C)=O)c1 | 253 |
| COc1ccc2ccccc2c1CCNC(=O)C1CC1 | 19.4 |
| COc1ccc2ccc(OC)c(CCNC(=O)C(F)(F)F)c2c1 | 0.4 |
| COc1ccc(Br)cc1CCNC(C)=O | 42 |
| CC(=O)NCCc1cccc2ccccc12 | 321 |
| CCC(=O)NCCc1cc(OC)ccc1OC | 17.5 |
| COc1ccc2ccccc2c1CCNC(=O)C(F)(F)F | 0.54 |
| COc1ccc(OC)c(CCNC(C)=O)c1 | 69.9 |
| CCCC(=O)NCCc1c(OC)ccc2ccccc12 | 1.37 |
| COc1ccc2ccccc2c1CC(C)NC(=O)C(F)(F)F (stereo not given) | > 1000 |
| CC(=O)NCCc1cccc(F)c1 | > 1000 |

Next, values leading:

| Ki [nM] | Compound |
| --- | --- |
| > 1000 | CC(=O)NCCc1cccc(Cl)c1 |
| > 1000 | CC(=O)NCCc1ccc(Cl)cc1 |
| 192 | COc1ccc(C)cc1CCNC(C)=O |
| 386 | COc1ccc(OC)c(CCNC(=O)C2CC2)c1 |
| 237 | CCCCC(=O)NCCc1c(OC)ccc2ccccc12 |
| 8 | CCC(=O)NCCc1cc(Br)ccc1OC |
| 0.1 | COc1ccc2ccc(OC)c(CCNC(C)=O)c2c1 |
| 213 | COc1ccccc1CCNC(C)=O |
| > 1000 | CC(=O)NCCc1ccccc1Cl |
| 2.68 | COc1ccc2ccccc2c1CCNC(C)=O |
| 421 | COc1ccc2ccccc2c1CC(C)NC(C)=O (stereo not given) |
| > 1000 | CCCCC(=O)NCCc1cc(OC)ccc1OC |

— ChEMBL document CHEMBL1128682, “Design and synthesis of new naphthalenic derivatives as ligands for 2-[125I]iodomelatonin binding sites” (J Med Chem, 1995)
